Test results reported in article PMC3919449 (Chemistry & biology, 2013).

How the values were obtained:
BE(2)-C cells [1] = assay: GE-HTS neuroblastoma differentiation signature in BE; assay type: cell-based; conditions: for induction of the differentiation signature (differentiation score): two days of treatment
Procedure, shortened: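 In BE(2)-C cells with 2 nM cisRA as differentiation enhancer, test compound applied at eight concentrations in duplicate for 2 days. Controls were 1 μM cisRA (positive) and DMSO (negative), plus a cisRA dose-response plate per run. GE-HTS gave the differentiation score. AUC: cubic natural spline at 50 points over log dose, trapezoid areas against the mean DMSO score, divided by log-concentration range.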

SH-SY5Y = assay: GE-HTS neuroblastoma differentiation signature in SH-SY5Y; assay type: cell-based; conditions: second cell line
[2] = test system: Kelly, LAN-1, BE(2)-C, and SH-SY5Y; assay: GE-HTS differentiation signature in four neuroblastoma cell lines; assay type: cell-based; conditions: two day and five day time points
Procedure, shortened: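 Cells grown in DMEM with 10% FBS and 1% penicillin-streptomycin with glutamine, then exposed to the test compound over a concentration range for 2 or 5 days. Read-out is GE-HTS: ligation-mediated amplification with fluorescent bead detection of 59 signature genes. Differentiation score is the signature-gene expression divided by mean control-gene expression, summed with weights/signs from cisRA vs DMSO controls. Four replicates; one-way ANOVA with Bonferroni versus DMSO.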

[3] = test system: Kelly, LAN-1, BE(2)-C, and SH-SY5Y; assay: ATP-based viability; conditions: four neuroblastoma cell lines, five days of treatment
Procedure, shortened: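 Kelly, LAN-1, BE(2)-C and SH-SY5Y grown in DMEM with 10% FBS and 1% penicillin-streptomycin with glutamine, identity confirmed by STR profiling. Cells exposed to test compound over a 9-point concentration range for five days; viability read by ATP luminescence (CellTiter Glo) per manufacturer's instructions.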

HDACs 4-9 = assay: HDAC activity assay, other HDACs; assay type: biochemical; conditions: HDACs 4-9, same concentration range
Procedure, shortened: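 Recombinant full-length HDAC preincubated 3 h with test compound, then fluorogenic substrate at Km: MAZ1600 for HDAC6 (9 μM); MAZ1675 for HDAC4 (10 μM), 5 (40 μM), 7 (22 μM), 8 (282 μM), 9 (26 μM). Trypsin-coupled AMC release read every 5 min; linear-range rate normalized to DMSO (<0.5%); IC50 by unconstrained logistic regression.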

[4] = test system: histone H3 acetylation in BE(2)-C cells; assay: Immunoblot for acetylated histone H3; assay type: cell-based; conditions: six hours of treatment
Procedure, shortened: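 BE(2)-C cells exposed to the test compound or DMSO for six hours; nuclear extracts then immunoblotted for acetylated histone H3.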

BE(2)-C cells [5] = assay: NF-M immunofluorescence, morphologic changes; assay type: cell-based; conditions: NF-M labeling
Procedure, shortened: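 BE(2)-C cells treated in duplicate with DMSO vehicle or the test compound for 72 h. Cells washed, fixed in 4% formaldehyde and permeabilized with 0.2% Triton X-100. Stained with monoclonal anti-NF-M and an Alexa Fluor 568 secondary. Mounted in antifade with DAPI counterstain; neurite projections examined.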

`CC1=C(/C=C/C(C)=C/C=C/C(C)=C/C(=O)O)C(C)(C)CCC1` [ATRA, all-trans retinoic acid] was tested, and the “induction of the differentiation signature (differentiation score)” value (shortened to “induction … (differentiation score)”) (BE(2)-C cells [1]) was “induce the differentiation signature in a dose-dependent manner”.

With `C[C@H](CO)N1C[C@H](C)[C@H](CN(C)Cc2ccc(C(=O)Nc3ccccc3N)cc2)Oc2c(cccc2N(C)C)C1=O` [BRD6332] the “induction … (differentiation score)” value (BE(2)-C cells [1]) was “greatly dampened differentiation activity”.

With `C[C@H](CO)N1C[C@H](C)[C@H](CN(C)Cc2ccc(C(=O)Nc3ccccc3N)cc2)Oc2ccc(N(C)C)cc2C1=O` [BRD6819] the “induction of the differentiation signature” value (SH-SY5Y) was “confirmed to induce the differentiation signature” and the “induction … (differentiation score)” value (BE(2)-C cells [1]) was “induced the differentiation signature in a manner similar to BRD8430”.

With `C[C@H](CO)N1C[C@H](C)[C@H](CN(C)Cc2ccc(C(=O)Nc3ccccc3N)cc2)Oc2ccc(N(C)C)cc2CC1=O` [BRD8430] the “induction of the differentiation signature” value (SH-SY5Y) was “confirmed to induce the differentiation signature”, the “induction of the differentiation signature” value [2] was “induce the differentiation signature in a concentration-dependent manner” and the viability [3] was “reduced the viability”. For the same compound, the “induction … (differentiation score)” value (BE(2)-C cells [1]) was “significantly inducing the signature at all eight concentrations tested”, the “AUC of the differentiation score across eight concentrations” value (BE(2)-C cells [1]; two days, eight concentrations) was “highest AUC value of the 32 compounds evaluated” and the “IC50 for inhibition of the other HDACs” value (HDACs 4-9) was “not able to determine IC50 values”. The “histone H3 acetylation” value [4] was “increased histone H3 acetylation in a concentration-dependent manner” and the “morphologic changes consistent with differentiation” value (BE(2)-C cells [5]) was “induced morphologic changes, including neurite outgrowth”.

With `CC(=O)Nc1ccc(C(=O)Nc2ccccc2N)cc1` [CI-994] the “induction … (differentiation score)” value (BE(2)-C cells [1]) was “significantly induced differentiation at multiple concentrations”.

With `Nc1ccccc1NC(=O)c1ccc(CNC(=O)OCc2cccnc2)cc1` [MS-275] the “induction … (differentiation score)” value (BE(2)-C cells [1]) was “significantly induced differentiation at multiple concentrations”.

`O=C(CCCCCCC(=O)Nc1ccccc1)NO` [Vorinostat, vorinostat] was tested, and the “induction … (differentiation score)” value (BE(2)-C cells [1]) was “significantly induced differentiation at multiple concentrations”.

In the case of `CC1=C(/C=C/C(C)=C/C=C/C(C)=C\C(=O)O)C(C)(C)CCC1` [cisRA, 13-cis retinoic acid], the “induction … (differentiation score)” value (BE(2)-C cells [1]) is reported as “induce the differentiation signature in a dose-dependent manner”.
